Measurements from different studies.
Lines come from different studies, so protocols differ.

test system	conditions	quantity	value	Compound
C57BL/6 mouse, plasma	oral, 30 mg/kg	AUC(0-t)	34000 ng·h/mL	COc1ccc(C(O)COc2ccc(-c3csc(-c4ccc(OCC(O)c5ccc(OC)c(OC)c5)cc4)n3)cc2)cc1OC (centres unmarked)
male C57BL/6 mouse, plasma	intraperitoneal, 30 mg/kg	AUC	3600 ng·h/mL	CNC(=O)[C@H](Cc1c[nH]cn1)NC(=O)CN(CCCc1ccccc1)CC(=O)O
mouse, plasma	oral, 2 mg/kg	AUC	0.78 µM·h	CC1(C)c2nc(-c3ccc(F)cc3)c(Nc3ccc(F)cc3)n2CCN1C(=O)CN
male C57BL/6 mouse, plasma	intraperitoneal, 30 mg/kg	AUC	1900 ng·h/mL	Cc1noc([C@H](Cc2c[nH]cn2)NC(=O)CN(CCCc2ccccc2)CC(=O)O)n1
male C57BL/6 mouse, serum	oral, 10 mg/kg	AUC	6.9 µM·h	CC(C)(O)c1cn(-c2ccc(-c3cc(F)c(CO)c(S(C)(=O)=O)c3)cc2)c(C(C)(C)c2cccc(F)c2Cl)n1
male CD-1 mouse, plasma	intravenous, 3 mg/kg	AUC(0-inf)	1840 ng·h/mL	COc1ccc2nccc(N3CCc4c(cc(Cn5ccnc5)cc4-c4cn(C)nc4C(F)(F)F)C3=O)c2c1
male BALB/c mouse, plasma	intravenous, 10 mg/kg	AUC(0-t)	233000 ng·h/mL	CC[C@H](C)[C@@H]1NC(=O)[C@@](C)(NC(=O)[C@H](CCCNC(=N)N)NC(=O)[C@H](CC(C)C)NC(=O)[C@@H](NC(=O)[C@H](CCC(N)=O)NC(=O)[C@H](CC(C)C)NC(C)=O)[C@@H](C)O)CCCC=CCCC[C@@](C)(C(=O)N[C@@H](CC(C)C)C(=O)N[C@@H](Cc2ccc3ccccc3c2)C(N)=O)NC(=O)[C@H](CCCNC(=N)N)NC(=O)[C@H](CCC(N)=O)NC1=O
male C57BL/6 mouse, serum	oral, 10 mg/kg	AUC	57 µM·h	CC(C)(O)c1cn(-c2ccc(-c3cccc(S(C)(=O)=O)c3)cc2)c(C(C)(C)c2ccccc2Cl)n1
male BALB/c mouse, plasma	oral, 500 mg/kg	AUC	3400 ng·h/mL	NC[C@@H]1O[C@H](O[C@H]2[C@@H](O)[C@H](O[C@@H]3[C@@H](O)[C@H](N)C[C@H](N)[C@H]3O[C@H]3O[C@H](CO)[C@@H](O)[C@H](O)[C@H]3N)O[C@@H]2CO)[C@H](N)[C@@H](O)[C@@H]1O
SCID mouse, plasma	oral, 1 mg/kg	AUC(0-t)	175 ng·h/mL	C=CC(=O)N1CC2CC(n3nc(-c4ccc(C(=O)Nc5ccccn5)cc4)c4c(N)ncnc43)CC2C1 (centres unmarked)
CD-1 mouse, plasma	oral, 10 mg/kg	AUC	741 ng·h/mL	OC[C@H]1O[C@@H](c2ccc(Cl)c(Cc3ccc(O[C@H]4CCOC4)cc3)c2)[C@H](O)[C@@H](O)[C@@H]1O
